Drawing on BindingDB's records for doi:10.1016/j.bmcl.2015.12.102 (Reset Therapeutics, 2016), this text covers EC50 for 41 compounds.

The target of this assay is T1, Period circadian protein homolog 2 (Homo sapiens, UniProt O15055).
T1 sequence (O15055 whole entry): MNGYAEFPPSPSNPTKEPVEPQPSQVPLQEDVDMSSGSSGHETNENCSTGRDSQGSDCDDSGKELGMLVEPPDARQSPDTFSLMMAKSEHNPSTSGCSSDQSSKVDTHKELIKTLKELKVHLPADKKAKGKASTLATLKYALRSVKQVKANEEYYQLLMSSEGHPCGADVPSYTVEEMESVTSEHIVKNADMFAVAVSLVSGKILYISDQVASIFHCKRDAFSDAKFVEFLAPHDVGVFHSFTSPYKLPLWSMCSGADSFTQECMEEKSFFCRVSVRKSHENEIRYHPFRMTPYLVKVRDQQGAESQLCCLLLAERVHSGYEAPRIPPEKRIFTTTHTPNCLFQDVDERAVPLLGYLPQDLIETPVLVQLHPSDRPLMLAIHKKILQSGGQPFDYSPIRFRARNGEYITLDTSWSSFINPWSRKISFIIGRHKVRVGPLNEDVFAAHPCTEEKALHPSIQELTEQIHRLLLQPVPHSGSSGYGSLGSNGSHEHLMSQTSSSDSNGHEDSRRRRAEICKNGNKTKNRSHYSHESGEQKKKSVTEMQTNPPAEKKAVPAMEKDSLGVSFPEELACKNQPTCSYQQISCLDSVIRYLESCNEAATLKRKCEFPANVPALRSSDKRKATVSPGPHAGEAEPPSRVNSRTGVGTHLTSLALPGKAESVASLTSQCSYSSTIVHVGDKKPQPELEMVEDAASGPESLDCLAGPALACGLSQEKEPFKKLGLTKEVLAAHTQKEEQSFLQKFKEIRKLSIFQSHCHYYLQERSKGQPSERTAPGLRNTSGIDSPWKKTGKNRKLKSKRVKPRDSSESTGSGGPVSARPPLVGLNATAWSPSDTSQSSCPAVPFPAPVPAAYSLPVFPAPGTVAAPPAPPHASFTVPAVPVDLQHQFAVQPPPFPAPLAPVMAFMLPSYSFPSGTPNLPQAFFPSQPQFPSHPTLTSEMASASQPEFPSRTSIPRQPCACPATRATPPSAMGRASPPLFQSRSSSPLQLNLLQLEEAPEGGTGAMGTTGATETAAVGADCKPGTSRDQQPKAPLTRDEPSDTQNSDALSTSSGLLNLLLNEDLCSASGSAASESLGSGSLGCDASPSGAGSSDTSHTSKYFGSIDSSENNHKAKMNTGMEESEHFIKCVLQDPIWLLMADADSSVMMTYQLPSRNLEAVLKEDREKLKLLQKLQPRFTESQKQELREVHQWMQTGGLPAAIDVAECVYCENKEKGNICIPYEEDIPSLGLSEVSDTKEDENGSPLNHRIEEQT
In words: Reduction of amplitude effect of PER2 in human U2OS cells harboring Per2-dLuc luciferase reporter gene assessed as effects on circadian rhythms. In a few lines:
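Human osteosarcoma U2OS cells carrying a Per2-dLuc luciferase reporter, treated continuously; circadian luminescence rhythm amplitude followed. 8-point threefold dilution series; EC50 taken as concentration giving 50% of the compound's own maximal response (titrations without plateau give no EC50).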

Regarding `O=S(=O)(C1CCCCC1)N(Cc1ccco1)CC(O)Cn1c2ccccc2c2ccccc21` (stereo unspecified), the EC50 worked out at 1000 nM.
With `COCCS(=O)(=O)N(Cc1ccco1)CC(O)Cn1c2ccccc2c2ccccc21` (stereo unspecified), the EC50 was 288 nM.
The same measure for `O=S(=O)(C1CC1)N(Cc1ccco1)CC(O)Cn1c2ccccc2c2ccccc21` (stereo unspecified): 557 nM.
For the compound `CCCCS(=O)(=O)N(Cc1ccco1)CC(O)Cn1c2ccccc2c2ccccc21` (stereo unspecified), the EC50 worked out at 374 nM.
On to `CC(C)CS(=O)(=O)N(Cc1ccco1)CC(O)Cn1c2ccccc2c2ccccc21` (stereo unspecified), for which the 50% effective concentration (EC50) came to 361 nM.
`O=S(=O)(C1CCOC1)N(Cc1ccco1)CC(O)Cn1c2ccccc2c2ccccc21` (stereo unspecified): the EC50 stood at 1180 nM.
Turning to `CC(C)S(=O)(=O)N(Cc1ccco1)CC(O)Cn1c2ccccc2c2ccccc21` (stereo unspecified), the EC50 was 438 nM.
Regarding `CCCS(=O)(=O)N(Cc1ccco1)CC(O)Cn1c2ccccc2c2ccccc21` (stereo unspecified), the EC50 came out at 516 nM.
For `CCS(=O)(=O)N(Cc1ccco1)CC(O)Cn1c2ccccc2c2ccccc21` (stereo unspecified), the 50% effective concentration (EC50) is 197 nM.
For the compound `CS(=O)(=O)N(CC(O)Cn1c2ccccc2c2ccccc21)c1ccccn1` (stereo unspecified), the EC50 is over 10000 nM.
As for `CS(=O)(=O)N(CC(O)Cn1c2ccccc2c2ccccc21)C1CCCC1` (stereo unspecified), the EC50 was 308 nM.
Turning to `CS(=O)(=O)N(CC(O)Cn1c2ccccc2c2ccccc21)C1CCCCC1` (stereo unspecified), the EC50 was determined as 532 nM.
For the compound `CS(=O)(=O)N(CC(O)Cn1c2ccccc2c2ccccc21)C1COC1` (stereo unspecified), the EC50 came to 3530 nM.
In the case of `CS(=O)(=O)N(CC(O)Cn1c2ccccc2c2ccccc21)C1CCOCC1` (stereo unspecified), the EC50 was 819 nM.
Take `CS(=O)(=O)N(CC(O)Cn1c2ccccc2c2ccccc21)C1CC(F)(F)C1` (stereo unspecified): the EC50 is 1270 nM.
On to `CS(=O)(=O)N(CC(O)Cn1c2ccccc2c2ccccc21)C1CCC(F)(F)CC1` (stereo unspecified), for which the EC50 stood at 690 nM.
As to `COCCN(CC(O)Cn1c2ccccc2c2ccccc21)S(C)(=O)=O` (stereo unspecified), the EC50 was 1020 nM.
On to `CS(=O)(=O)N(CC(O)Cn1c2ccccc2c2ccccc21)c1ccccc1` (stereo unspecified), for which the EC50 was found to be 272 nM.
Next, `CS(=O)(=O)N(CC(O)Cn1c2ccccc2c2ccccc21)c1ccccc1F` (stereo unspecified): 2550 nM; `CS(=O)(=O)N(CC(O)Cn1c2ccccc2c2ccccc21)c1cccc(F)c1` (stereo unspecified): 400 nM.
Turning to `CS(=O)(=O)N(CC(O)Cn1c2ccccc2c2ccccc21)c1ccc(F)cc1` (stereo unspecified), the EC50 was found to be 939 nM.
Turning to `CS(=O)(=O)N(Cc1ccccc1)CC(O)Cn1c2ccccc2c2ccccc21` (stereo unspecified), the EC50 is 818 nM.
Turning to `O=S1(=O)CCN1CC(O)Cn1c2ccccc2c2ccccc21` (stereo unspecified), the EC50 was found to be 190 nM.
For `O=S1(=O)CCCN1CC(O)Cn1c2ccccc2c2ccccc21` (stereo unspecified), the EC50 is 144 nM.
The same measure for `O=S1(=O)CCCCN1CC(O)Cn1c2ccccc2c2ccccc21` (stereo unspecified): 173 nM; for `O=S1(=O)COCCN1CC(O)Cn1c2ccccc2c2ccccc21` (stereo unspecified): 73 nM; for `O=S1(=O)NCCN1CC(O)Cn1c2ccccc2c2ccccc21` (stereo unspecified): 42 nM.
As for `CN1CCN(CC(O)Cn2c3ccccc3c3ccccc32)S1(=O)=O` (stereo unspecified), the EC50 was 132 nM.
Regarding `O=S1(=O)NCCCN1CC(O)Cn1c2ccccc2c2ccccc21` (stereo unspecified), the EC50 came out at 384 nM.
Next, `CN1CCCN(CC(O)Cn2c3ccccc3c3ccccc32)S1(=O)=O` (stereo unspecified): 726 nM; `O=S(=O)(c1ccccc1)N(Cc1ccco1)CC(O)Cn1c2ccccc2c2ccccc21` (stereo unspecified): 1090 nM.
Regarding `O=S(=O)(Cc1ccccc1)N(Cc1ccco1)CC(O)Cn1c2ccccc2c2ccccc21` (stereo unspecified), the EC50 came to 415 nM.
Next, `CS(=O)(=O)NCC(O)Cn1c2ccccc2c2ccccc21` (stereo unspecified): 479 nM; `CN(CC(O)Cn1c2ccccc2c2ccccc21)S(C)(=O)=O` (stereo unspecified): 781 nM.
Take `CCN(CC(O)Cn1c2ccccc2c2ccccc21)S(C)(=O)=O` (stereo unspecified): the EC50 stood at 505 nM.
Take `CCCN(CC(O)Cn1c2ccccc2c2ccccc21)S(C)(=O)=O` (stereo unspecified): the half-maximal effective concentration (EC50) amounted to 408 nM.
On to `CC(C)N(CC(O)Cn1c2ccccc2c2ccccc21)S(C)(=O)=O` (stereo unspecified), for which the EC50 was 511 nM.
Regarding `CC(C)CN(CC(O)Cn1c2ccccc2c2ccccc21)S(C)(=O)=O` (stereo unspecified), the EC50 stood at 178 nM.
On to `CS(=O)(=O)N(CC(O)Cn1c2ccccc2c2ccccc21)C1CC1` (stereo unspecified), for which the EC50 was found to be 446 nM.
In the case of `CS(=O)(=O)N(CC(O)Cn1c2ccccc2c2ccccc21)C1CCC1` (stereo unspecified), the EC50 turned out to be 129 nM.
In the case of `CS(=O)(=O)N(Cc1ccco1)CC(O)Cn1c2ccccc2c2ccccc21` (stereo unspecified) [N-(3-carbazol-9-yl-2-hydroxypropyl)-N-(furan-2-ylmethyl)methanesulfonamide], the EC50 was determined as 870 nM.
